This note sets out measurements from ChEMBL document CHEMBL3425454, “Synthesis, biological evaluation and modeling studies of terphenyl topoisomerase IIα inhibitors as anticancer agents” (Eur J Med Chem, 2015).

One assay has as its system MDA-MB-435. In words: Cytotoxicity against human MDA-MB-435 cells assessed as cell growth inhibition after 72 hrs by MTT assay. The assay is classed as functional, cell-based. The following applies: MDA-MB-435, 72 h. Summed up:
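MDA-MB-435 cells treated in triplicate with a range of concentrations for 72 h at 37°C, 5% CO2. Medium then replaced, MTT (5 mg/mL) added for 4 h, followed by overnight lysis in 10% SDS/5% isobutanol/12 mM HCl. Absorbance read at 590 nm; inhibition computed against control and blank wells. IC50 = concentration giving 50% growth inhibition, mean±SD of three experiments.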
A general note: Formazan colour is commonly taken as a measure of viable cells.

Assay [1] deals with DNA topoisomerase 2-alpha (Homo sapiens) (UniProt P11388). As to the kind of experiment: Inhibition of human recombinant topoisomerase-2 alpha assessed as conversion of negatively supercoiled plasmid DNA pBR322 to relaxed DNA at 100 uM after 30 mins by agarose gel electrophoresis. The method, boiled down: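 Recombinant human TOP2α (1 unit) incubated with 0.5 μg supercoiled pBR322 in 10 mM Tris-HCl pH 7.9, 50 mM NaCl, 50 mM KCl, 5 mM MgCl2, 1 mM EDTA, 1 mM ATP, BSA; 30 min at 30 °C. Stopped with 7 mM EDTA. Products resolved on 1% agarose in TAE at 5 V/cm for 2 h and stained with ethidium bromide. Performed at least in duplicate.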
Sequence of DNA topoisomerase 2-alpha (Homo sapiens) (P11388 whole entry): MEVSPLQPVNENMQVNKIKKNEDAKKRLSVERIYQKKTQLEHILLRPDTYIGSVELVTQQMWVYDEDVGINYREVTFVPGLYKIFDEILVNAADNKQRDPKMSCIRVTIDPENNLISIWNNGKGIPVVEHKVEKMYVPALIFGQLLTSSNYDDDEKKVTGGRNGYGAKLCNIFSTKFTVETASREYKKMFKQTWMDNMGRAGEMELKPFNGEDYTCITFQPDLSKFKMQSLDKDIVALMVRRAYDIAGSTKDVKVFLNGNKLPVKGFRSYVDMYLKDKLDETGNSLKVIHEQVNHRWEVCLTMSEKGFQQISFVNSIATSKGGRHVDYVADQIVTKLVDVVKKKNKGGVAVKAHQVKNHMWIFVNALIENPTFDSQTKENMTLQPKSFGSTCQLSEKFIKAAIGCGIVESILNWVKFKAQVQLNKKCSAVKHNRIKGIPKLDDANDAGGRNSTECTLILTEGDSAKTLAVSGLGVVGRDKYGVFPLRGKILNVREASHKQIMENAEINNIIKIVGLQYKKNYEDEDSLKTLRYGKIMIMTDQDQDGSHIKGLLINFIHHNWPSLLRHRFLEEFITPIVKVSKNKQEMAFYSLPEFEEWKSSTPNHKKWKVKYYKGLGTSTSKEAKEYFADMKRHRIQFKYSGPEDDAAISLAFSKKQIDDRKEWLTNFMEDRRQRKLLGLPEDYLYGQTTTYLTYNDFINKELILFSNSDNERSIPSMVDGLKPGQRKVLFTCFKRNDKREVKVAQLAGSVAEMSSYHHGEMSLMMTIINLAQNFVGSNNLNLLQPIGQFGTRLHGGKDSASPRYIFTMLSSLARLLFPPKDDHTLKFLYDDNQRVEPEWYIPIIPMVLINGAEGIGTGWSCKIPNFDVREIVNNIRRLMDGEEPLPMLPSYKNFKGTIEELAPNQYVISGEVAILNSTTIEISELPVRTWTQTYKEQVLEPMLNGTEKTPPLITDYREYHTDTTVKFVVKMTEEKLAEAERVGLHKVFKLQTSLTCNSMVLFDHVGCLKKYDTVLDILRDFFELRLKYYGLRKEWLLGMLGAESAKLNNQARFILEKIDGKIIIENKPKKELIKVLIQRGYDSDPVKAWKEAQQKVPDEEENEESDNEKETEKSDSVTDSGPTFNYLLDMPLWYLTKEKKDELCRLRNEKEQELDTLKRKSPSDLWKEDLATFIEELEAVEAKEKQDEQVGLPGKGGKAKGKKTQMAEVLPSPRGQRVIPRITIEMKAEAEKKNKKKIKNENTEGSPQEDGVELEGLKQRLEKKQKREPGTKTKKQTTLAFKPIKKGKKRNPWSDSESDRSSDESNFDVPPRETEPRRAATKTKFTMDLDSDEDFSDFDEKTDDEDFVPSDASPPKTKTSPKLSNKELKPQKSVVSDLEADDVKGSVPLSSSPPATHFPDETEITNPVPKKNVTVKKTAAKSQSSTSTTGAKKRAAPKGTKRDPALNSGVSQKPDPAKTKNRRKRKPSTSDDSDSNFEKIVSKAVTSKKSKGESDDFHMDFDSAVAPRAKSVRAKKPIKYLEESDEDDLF

Assay [2] has as its target T1, Topoisomerase I (Bos taurus) (UniProt Q2HPH0).
T1 sequence (whole entry): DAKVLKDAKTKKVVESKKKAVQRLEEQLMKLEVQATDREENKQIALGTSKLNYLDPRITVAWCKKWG
In words: Inhibition of calf thymus topoisomerase-1 assessed as conversion of negatively supercoiled plasmid DNA pBR322 to relaxed DNA at 100 uM after 30 mins by agarose gel electrophoresis. Summed up: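 Relaxation of 0.5 μg supercoiled pBR322 by 1 unit calf thymus TOP1 in 10 mM Tris-HCl pH 7.9, 150 mM NaCl, 0.1% BSA, 1 mM spermidine, 5% glycerol; 30 min at 37 °C. Reaction stopped with sarcosyl/bromophenol blue/glycerol. Products run on 1% agarose in TAE at 5 V/cm for 2 h and stained with ethidium bromide (0.5 μg/mL). Performed at least in duplicate.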

Assay [3] addresses DNA topoisomerase 2-alpha (Homo sapiens) (UniProt P11388). In words: Inhibition of human recombinant topoisomerase-2 alpha-mediated DNA cleavage using circular supercoiled plasmid DNA as substrate.
Assay [4] has the same target. In words: Inhibition of human recombinant topoisomerase-2 alpha assessed as topoisomerase poison activity using circular supercoiled plasmid DNA as substrate.

Active and inactive are the calls of the source. The rule behind the calls is not given here. Some results are limits rather than exact numbers.

Take `COc1ccc(-c2ccc(-c3ccc(OC)c(OC)c3)c(OC(C)=O)c2OC(C)=O)cc1OC`: in the assay on MDA-MB-435, the IC50 (commonly the concentration that inhibits the measured activity by half) is more than 100 µM. The same measure, in the same setting: to `COc1ccc(-c2cccc(OC)c2OC)cc1OC` belongs 23.1 µM. With `COc1c(-c2ccc(O)cc2)ccc(-c2ccc(O)cc2)c1OC`, in the assay with MDA-MB-435, the IC50 is 14.7 µM. Also, the inhibition entry in assay [1] is “Active”. For the molecule `Oc1ccc(-c2ccc(-c3ccc(O)cc3)c(O)c2O)cc1`, the concentration for half-maximal inhibition (IC50) in the assay on MDA-MB-435 was more than 100 µM. The same measure, in the same setting: to `O=C(O)c1ccc(-c2ccc(-c3ccc(O)c(O)c3)c(O)c2O)cc1` belongs more than 100 µM; to `CCOc1c(-c2ccc(OC)c(OC)c2)ccc(-c2ccc(OC)c(OC)c2)c1OCC`, more than 100 µM.

On to `COc1c(-c2ccc(O)cc2)ccc(-c2ccc(C(=O)O)c(O)c2)c1OC`, for which, in the assay with MDA-MB-435, the IC50 was more than 100 µM. On the same count and under the same terms, to `CCOc1c(-c2ccc(O)cc2)ccc(-c2ccc(O)cc2)c1OCC` belongs 41.8 µM; to `COC(=O)c1cc(-c2ccc(-c3ccc(O)cc3)c(OC)c2OC)ccc1O`, 44.8 µM; to `COc1ccc(-c2ccc(-c3ccc(C(=O)O)cc3)c(OC)c2OC)cc1OC`, more than 100 µM.

In the case of `O=C(O)c1ccc(-c2ccc(-c3ccc(O)cc3)c(O)c2O)cc1O`, the IC50 with MDA-MB-435 is 36.8 µM. Still for that read-out and setting: as for `O=[N+]([O-])c1cc(-c2ccc(O)c([N+](=O)[O-])c2)ccc1O`, the figure is more than 100 µM; as for `COc1ccc(-c2ccc(-c3ccc(OC)cc3)c(OC(C)=O)c2OC(C)=O)cc1`, 96.8 µM.

On to `COc1c(-c2ccc(O)cc2)ccc(-c2ccc(O)c(C(=O)O)c2)c1OC`, for which the IC50 in the assay on MDA-MB-435 is more than 100 µM. On the same count and under the same terms, to `COC(=O)c1ccc(-c2ccc(-c3ccc(O)cc3)c(OC)c2OC)cc1O` belongs 20.9 µM; to `Oc1ccc(-c2ccc(-c3ccc(O)c(O)c3)c(O)c2O)cc1`, 4.1 µM. Take `COc1cc([C@@H]2c3cc4c(cc3[C@@H](O[C@@H]3O[C@@H]5CO[C@@H](C)O[C@H]5[C@H](O)[C@H]3O)[C@H]3COC(=O)[C@H]23)OCO4)cc(OC)c1O` [ETOPOSIDE]: the IC50 in the assay with MDA-MB-435 was 2.81 µM. Moreover, the inhibition entry in assay [1] is “Active”.

In the case of `COc1c(-c2ccc(O)c([N+](=O)[O-])c2)ccc(-c2ccc(O)c([N+](=O)[O-])c2)c1OC`, in the assay on MDA-MB-435, the IC50 turned out to be 61.8 µM.

As for `COc1ccc(-c2ccc(-c3ccc(OC)c(OC)c3)c(OC)c2OC)cc1OC`, the IC50 with MDA-MB-435 amounted to 90.8 µM.

For `Oc1ccc(-c2ccc(-c3ccc(O)c(O)c3)c(O)c2O)cc1O`, the IC50 in the assay on MDA-MB-435 came out at 3.96 µM. For the same molecule, the inhibition result in assay [2], in assay [1] and in assay [3] was “Active” each time. Besides, the inhibition result in assay [4] was “inactive”. Turning to `O=C(O)c1cc(-c2ccc(-c3ccc(O)cc3)c(O)c2O)ccc1O`, the IC50 with MDA-MB-435 is 99.8 µM.
